Reference: ChEMBL document CHEMBL3112425, “Design, synthesis, and structure-activity relationship studies of a potent PACE4 inhibitor” (J Med Chem, 2014)
Peptide text beside a SMILES is read from it. * marks the point of attachment. X1 = N=C(N)NC/C=C/CN*

Assays:
Furin = Furin (Homo sapiens, UniProt P09958); assay: Inhibition of human recombinant furin expressed in drosophila schneider 2 cells using pyroGlu-Arg-Thr-Lys-Arg-AMC as substrate after 1 hr
How it was run: (§1)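 Human enzymes were expressed in Drosophila S2 cells and purified. Fluorogenic pyroGlu-RTKR-AMC was used at fixed concentration with varied inhibitor, 37 °C over 1 h. Buffers: furin, 100 mM Hepes pH 7.5, 1 mM CaCl2, 1 mM β-mercaptoethanol, 1.8 mg/mL BSA; PACE4 and PC7, 20 mM Bis-Tris pH 6.5, 1 mM CaCl2, 1.8 mg/mL BSA; PC2, same buffer at pH 5.7. Ki from IC50 (Cheng–Prusoff), or apparent Ki (Morrison) for tight binders. Triplicate, mean ± SD.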

DU-145 = assay: Cytotoxicity against human DU145 cells after 72 hrs by MTT assay; assay type: functional, cell-based; settings: DU-145, 72 h
How it was run: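 Prostate cancer cells were kept in RPMI 1640 at 37 °C, 5% CO2, with 5% FBS for DU145 and 10% FBS for LNCaP and PC3. After 24 h, medium was changed and peptides added at various concentrations, up to 350 μM. Viability was read by MTT after 72 h treatment. IC50 from dose–response curves, triplicate, mean ± SEM.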

[1] = molecular target: T1, Proprotein convertase subtilisin/kexin type 7 (Homo sapiens, UniProt Q16549); assay: Inhibition of human PC7 expressed in drosophila schneider 2 cells using pyroGlu-Arg-Thr-Lys-Arg-AMC as substrate after 1 hr; how it was run: as §1
T1 sequence (Q16549 whole entry): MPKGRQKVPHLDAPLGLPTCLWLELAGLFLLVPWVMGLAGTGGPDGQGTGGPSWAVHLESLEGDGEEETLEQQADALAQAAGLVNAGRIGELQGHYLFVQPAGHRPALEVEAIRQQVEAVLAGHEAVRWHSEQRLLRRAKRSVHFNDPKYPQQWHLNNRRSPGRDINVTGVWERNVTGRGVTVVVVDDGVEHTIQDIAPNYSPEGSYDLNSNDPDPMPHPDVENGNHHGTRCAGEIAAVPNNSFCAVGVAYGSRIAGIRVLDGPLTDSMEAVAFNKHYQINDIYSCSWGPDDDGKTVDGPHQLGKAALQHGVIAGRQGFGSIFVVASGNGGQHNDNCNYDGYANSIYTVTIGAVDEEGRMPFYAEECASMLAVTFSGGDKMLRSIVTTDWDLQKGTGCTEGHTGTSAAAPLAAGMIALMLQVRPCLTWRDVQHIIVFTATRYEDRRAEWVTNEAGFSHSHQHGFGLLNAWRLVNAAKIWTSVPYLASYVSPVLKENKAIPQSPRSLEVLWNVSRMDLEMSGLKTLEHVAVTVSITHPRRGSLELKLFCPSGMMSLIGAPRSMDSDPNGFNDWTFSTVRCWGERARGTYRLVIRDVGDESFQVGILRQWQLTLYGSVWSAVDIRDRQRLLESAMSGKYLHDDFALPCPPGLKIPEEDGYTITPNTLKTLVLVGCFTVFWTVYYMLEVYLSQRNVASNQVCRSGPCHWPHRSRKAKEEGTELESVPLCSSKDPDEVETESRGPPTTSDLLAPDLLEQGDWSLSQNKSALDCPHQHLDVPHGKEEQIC

[2] = Acute toxicity in human DU145 cells assessed as cell death/lysis at 100 uM after 4 hrs by LDH assay; assay type: cell-based, DU-145; settings: read-out: INH
How it was run: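 DU145 cells (RPMI 1640, 5% FBS, 37 °C, 5% CO2) plated; 24 h later peptides added at 100 μM. After 4 h, release of lactate dehydrogenase into the medium was quantified enzymatically with a commercial LDH cytotoxicity kit as the measure of acute membrane damage/lysis.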

Sequence of Furin (P09958 whole entry): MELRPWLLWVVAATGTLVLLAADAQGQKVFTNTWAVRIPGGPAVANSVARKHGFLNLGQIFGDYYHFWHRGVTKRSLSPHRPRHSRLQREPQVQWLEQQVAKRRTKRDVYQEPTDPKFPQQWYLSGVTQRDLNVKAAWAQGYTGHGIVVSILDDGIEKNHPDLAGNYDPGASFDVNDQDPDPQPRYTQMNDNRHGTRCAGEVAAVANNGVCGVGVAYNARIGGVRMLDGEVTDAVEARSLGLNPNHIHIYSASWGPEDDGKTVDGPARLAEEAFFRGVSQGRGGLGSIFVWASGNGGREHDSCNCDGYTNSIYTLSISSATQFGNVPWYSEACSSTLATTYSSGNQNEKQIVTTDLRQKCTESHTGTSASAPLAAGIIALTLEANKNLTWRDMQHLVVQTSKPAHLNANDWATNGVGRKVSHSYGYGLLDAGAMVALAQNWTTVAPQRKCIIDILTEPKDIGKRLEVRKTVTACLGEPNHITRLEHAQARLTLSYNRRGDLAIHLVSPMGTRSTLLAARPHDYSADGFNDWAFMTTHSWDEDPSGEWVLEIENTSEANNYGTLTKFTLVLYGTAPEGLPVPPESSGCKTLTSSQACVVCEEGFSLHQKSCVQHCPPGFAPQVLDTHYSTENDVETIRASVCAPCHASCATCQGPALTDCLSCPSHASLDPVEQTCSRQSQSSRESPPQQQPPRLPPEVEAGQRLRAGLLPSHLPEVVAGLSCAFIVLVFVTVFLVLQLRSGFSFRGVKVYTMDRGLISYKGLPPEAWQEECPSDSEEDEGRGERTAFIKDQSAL

## CC(=O)N[C@@H](CC(C)C)C(=O)N[C@@H](CC(C)C)C(=O)N[C@@H](CC(C)C)C(=O)N[C@@H](CC(C)C)C(=O)N[C@@H](CCCNC(=N)N)C(=O)N[C@H](C(=O)N[C@@H](CCCCN)C(=O)NC/C=C/CNC(=N)N)C(C)C (Ac-LLLLRVK-X1)
Furin
  Ki: 27 nM
DU-145
  IC50: 90000 nM
[1]
  Ki: 72 nM
[2]
  cytotoxicity at 4 h, 100 µM: < 5%
